Data published in publication PMC5667346 (Theranostics, 2017).
Ends that are not written are not given here.

Columns and labels:
[1] = Pharmacokinetic analysis, terminal elimination half-life after i.v. injection; type: in vivo; conditions: male ICR mice, i.v. 500 μg/kg
DLS assay = type: physicochemical; conditions: 2 mg/mL in 10 mM PBS, 20°C
[2] = test system: bacterial colony count in CLP-induced septic mice; experiment: Bacterial count in peritoneal fluid and blood of CLP-operated mice; type: in vivo, mouse; conditions: 500 μg/kg i.v. 12 h after CLP, count at 24 h after CLP, n=10
Procedure, shortened: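 Polymicrobial sepsis was induced by cecal ligation and puncture (CLP). Mice received the test compound at 500 μg/kg i.v. 12 h after CLP, with untreated CLP mice as comparators. Bacterial loads in peritoneal fluid and blood were determined by counting colonies, with n = 10 per group. Data are mean ± SD from three independent experiments on different days, analysed by Mann-Whitney U test versus CLP only.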

## PEG5K-KSLW: KSLW mono-PEGylated at the N-terminal amine with monomethoxy PEG-ALD, MW 5,000 Da ({mPEG 5 kDa}-KKVVFWVKFK)
[1]
  In vivo half-life relative to that of KSLW: > 10 fold
DLS assay
  Percentage polydispersity (%Pd), DLS: 23.3%
DLS assay; filtered 0.22 μm, three repeats with 10 subruns
  Average hydrodynamic diameter (DLS): 4.2 nm
[2]
  Decrease of bacterial colony count in the blood: 90%
  Decrease of bacterial colony count in the peritoneal fluid: 70%
